Reference: publication PMC9306536 (Clinical Pharmacology in Drug Development, 2022)
Like-named read-outs stand apart in the source and are kept apart here. Blank lines part the entries; values can stand above or below the compound they belong to.

Experiments:
[1] = cited from earlier work
[2] = cited from earlier work; remark: listed apart in the source
[3] = cited from earlier work; remark: listed apart in the source
[4] = cited from earlier work; remark: listed apart in the source
[5] = Hyperphosphatemia in patients of the population PK dataset; type: in vivo, human
In short: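 Pooled patients from three open-label trials on once-daily oral dosing: phase 1/2 advanced malignancies (1–20 mg escalation, 9 or 13.5 mg expansion; monotherapy or combination; 2-weeks-on/1-week-off or continuous, 21-day cycles; N = 157); Japanese phase 1 (9 or 13.5 mg, intermittent; N = 25); phase 2 cholangiocarcinoma (13.5 mg, 2-weeks-on/1-week-off; N = 136). Hyperphosphatemia scored after treatment.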

[6] = cited from earlier work; remark: listed apart in the source
[7] = cited from earlier work; remark: listed apart in the source
[8] = cited from earlier work; remark: listed apart in the source
[9] = fed state (high-fat and high-calorie diet); ref data on file; cited from earlier work
[10] = cited from earlier work; remark: listed apart in the source
[11] = Population PK analysis of pemigatinib in patients with advanced malignancies; type: in vivo, human
In short: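 Sampling was rich in phase 1 and sparse in phase 2. Values <1 nM (LLOQ) were excluded. Log-transformed data were fitted with 1-/2-compartment models with first-order absorption and linear elimination. Covariates were GAM-screened, then added and removed stepwise in NONMEM. 95% CIs came from a 500-run bootstrap, with VPC.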

[12] = final model covariate coefficient
[13] = final model covariate power term
[14] = final population PK model, Table 4

SMILES: CCN1C(=O)N(c2c(F)c(O)cc(OC)c2F)Cc2cnc3[nH]c(CN4CCOCC4)cc3c21 [M2, O‐desmethyl pemigatinib]
share of the metabolite burden in urine and feces ([1]; M2 and its secondary metabolites (M7, M8, and M9) together, ref data on file): 76.9%

Hyperphosphatemia, Yes ([5]; N = 318): 215 (67.6) n (%) | patients who developed hyperphosphatemia after treatment ([5]; patients included in this analysis (N = 318)): ~68% | CL/F with moderate CYP3A4 inducer higher than pemigatinib alone ([11]; 1 patient): ≈ 100% | CL/F ([11]; base structural model): 10.7 L/h | IIV for Vc/F ([11]; base structural model): 44.6 % CV | IIV for Vp/F ([11]; base structural model): 37.3 % CV | IIV for ka ([11]; base structural model): 133 % CV | Q/F ([11]; base structural model): 14.5 L/h | Vc/F ([11]; base structural model): 134 L | Vp/F ([11]; base structural model): 87.0 L | first-order ka ([11]; base structural model): 0.997 h⁻¹ | CL/F of pemigatinib alone ([11]; comparator for the patient on a moderate CYP3A4 inducer): 11.7 L/h | predicted Cmax steady state (Cmax,ss) ([11]; female patients): 96.53 ng/mL | Magnitude of Interindividual Variability of CL/F ([11]; final model): 43.4 %CV | Magnitude of Interindividual Variability of Vc/F ([11]; final model): 35.1 %CV | Magnitude of Interindividual Variability of ka ([11]; final model): 127 %CV | contribution of sex to the change of oral clearance ([11]; final model): < 20% | decrease of typical CL/F by phosphate binder coadministration ([11]; final model): 14.1% | increase of typical Vc/F by proton pump inhibitor coadministration ([11]; final model): 24.4% | typical CL/F, males higher compared with females ([11]; final model): 19.0% | typical ka, males lower compared with females ([11]; final model): 56.5% | Proton pump inhibitor on Vc/F, Population Mean [11, 12]: –0.244 | Sex (male vs female) on CL, Population Mean [11, 12]: 0.190 | typical apparent volume of distribution of the peripheral compartment (Vp/F) ([11]; final model, 73.3-kg patient): 80.1 L | typical ka ([11]; final model, female patients): 1.49 h⁻¹ | typical absorption rate constant (ka) ([11]; final model, females): 1.49 L/h | typical oral clearance (CL/F) ([11]; final model, females): 10.3 L/h | CL/F, Population Mean [11, 14]: 9.00 L/h | Q/F, Population Mean [11, 14]: 16.0 L/h | Vc/F, Population Mean [11, 14]: 161 L | Vp/F, Population Mean [11, 14]: 80.1 L | ka, Population Mean [11, 14]: 1.49 h⁻¹ | increase of typical CL/F by coadministration with a weak CYP3A4 inducer ([11]; full multivariate PK model (covariate removed from final model)): 24.2% | Vd/F ([11]; human, plasma, oral): 122 L | half-life ([11]; human, plasma, oral): 16 h | increase in Cmax,ss, female vs male patients ([11]; post hoc estimates): 27% | Cmax ([11]; read-out: predicted Cmax steady state (Cmax,ss), female patients): 198 nM | post hoc-estimated CL/F ([11]; the 1 patient with concomitant moderate CYP3A4 inducer): 22.8 L/h | geometric mean CL/F ([11]; this population PK analysis): 10.9 L/h
SMILES: CCN1C(=O)N(c2c(F)c(OC)cc(OC)c2F)Cc2cnc3[nH]c(CN4CCOCC4)cc3c21 [pemigatinib, Pemigatinib]
accumulation ratio for AUC0-24 [2]: ≈ 1.6 | terminal elimination half-life [2]: ≈ 15 hours | pharmacokinetics linearity ([2]; dose range of 1 to 20 mg): linear | renal clearance, % of total clearance ([1]; Introduction, no reference given): 1.19% | predominant clearance pathway in humans ([1]; in vitro and in vivo data, no reference given): liver metabolism | administered radioactive dose recovered as unchanged pemigatinib in feces ([1]; ref data on file): 1.3% | known metabolites, share of total radioactivity ([1]; ref data on file): 72% | DDI with a weak CYP3A4 inhibitor ([3]; PBPK modeling): no DDI | predicted decrease in AUC ([3]; coadministered with a strong or moderate CYP3A4 inducer, data on file): > 50% | predicted increase in AUC ([3]; coadministered with a strong or moderate CYP3A4 inhibitor, data on file): > 50% | reduction of AUC ([3]; coadministration of moderate CYP3A4 inducers): > 50% | pemigatinib AUC increase ([4]; patients with moderate hepatic impairment): 46% | pemigatinib AUC increase ([4]; patients with severe hepatic impairment): 74% | Biopharmaceutics Classification System class [6]: Class II | permeability [6]: high | solubility [6]: pH‐dependent | pemigatinib AUC increase ([7]; coadministered with itraconazole (strong CYP3A4 inhibitor)): ≈ 90% | pemigatinib AUC decrease ([7]; coadministered with rifampin (strong CYP3A4 inducer)): 85% | renal clearance, % of total clearance [8]: 1% | exposure geometric mean ratio vs normal renal function ([8]; end-stage renal disease after hemodialysis): 91.3% | exposure geometric mean ratio vs normal renal function ([8]; end-stage renal disease before hemodialysis): 76.8% | pemigatinib AUC increase ([8]; patients with severe renal impairment): 59% | delay of median time to Cmax [9]: 4.02 h | effect on the overall exposure of pemigatinib ([10]; coadministration with esomeprazole or ranitidine): modest effect | AUC decrease ([10]; with esomeprazole (PPI)): 8% | AUC increase ([10]; with ranitidine (H2-receptor antagonist)): 3% | Body weight (median = 73.3 kg) on Vc/F, Population Mean [11, 13]: 0.738 | Body weight on Vp/F, Population Mean [11, 13]: 1.22
